The M2OR odorant receptor database

What was measured:
Details in all cases: stereoisomer not certain
OR6X1 (Homo sapiens) = OR6X1 (Homo sapiens) (UniProt Q8NH79)
Procedure, shortened: (§1)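 Whether a receptor–molecule pair is responsive (active) rests on the original authors' judgment that its measured signal was statistically different from baseline. Pairs without that judgment are non-responsive (inactive). Sources used varied assay methods, commonly transient luciferase assays in mammalian cell lines.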

OR6Y1 (Homo sapiens) = OR6Y1 (Homo sapiens) (UniProt Q8NGX8)
OR6Y1 (Homo sapiens), sequence (Q8NGX8 whole entry): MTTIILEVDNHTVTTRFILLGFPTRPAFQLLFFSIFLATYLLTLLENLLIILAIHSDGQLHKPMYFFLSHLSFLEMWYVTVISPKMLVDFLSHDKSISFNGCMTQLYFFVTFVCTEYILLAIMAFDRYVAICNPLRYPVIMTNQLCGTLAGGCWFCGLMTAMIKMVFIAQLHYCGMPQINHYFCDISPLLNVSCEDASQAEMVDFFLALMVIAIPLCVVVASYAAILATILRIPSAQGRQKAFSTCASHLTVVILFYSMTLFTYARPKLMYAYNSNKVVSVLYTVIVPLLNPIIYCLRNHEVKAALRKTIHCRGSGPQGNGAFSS
Procedure, shortened: as §1

OR7A10 (Homo sapiens) = OR7A10 (Homo sapiens) (UniProt O76100)
OR7A10 (Homo sapiens), sequence (O76100 whole entry): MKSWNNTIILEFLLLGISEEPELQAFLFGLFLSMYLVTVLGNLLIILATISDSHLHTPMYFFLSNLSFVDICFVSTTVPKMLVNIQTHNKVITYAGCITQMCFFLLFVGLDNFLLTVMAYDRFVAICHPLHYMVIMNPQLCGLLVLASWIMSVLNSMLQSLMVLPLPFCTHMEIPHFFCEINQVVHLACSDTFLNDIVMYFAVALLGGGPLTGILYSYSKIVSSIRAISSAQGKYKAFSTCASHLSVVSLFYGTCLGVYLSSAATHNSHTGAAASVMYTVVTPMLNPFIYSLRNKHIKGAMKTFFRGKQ
Procedure, shortened: as §1

OR7A17 (Homo sapiens) = OR7A17 (Homo sapiens) (UniProt O14581)
OR7A17 (Homo sapiens), sequence (O14581 whole entry): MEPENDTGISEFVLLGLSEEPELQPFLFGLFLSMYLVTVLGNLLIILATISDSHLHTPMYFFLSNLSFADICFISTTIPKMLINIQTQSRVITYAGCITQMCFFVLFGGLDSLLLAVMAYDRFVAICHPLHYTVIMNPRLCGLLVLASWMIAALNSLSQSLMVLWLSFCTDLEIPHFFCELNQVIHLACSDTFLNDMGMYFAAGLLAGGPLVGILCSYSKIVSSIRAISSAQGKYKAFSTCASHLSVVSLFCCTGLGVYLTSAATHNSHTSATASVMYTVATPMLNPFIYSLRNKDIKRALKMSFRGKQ
Procedure, shortened: as §1

OR7A5 (Homo sapiens) = OR7A5 (Homo sapiens) (UniProt Q15622)
OR7A5 (Homo sapiens), sequence (Q15622 whole entry): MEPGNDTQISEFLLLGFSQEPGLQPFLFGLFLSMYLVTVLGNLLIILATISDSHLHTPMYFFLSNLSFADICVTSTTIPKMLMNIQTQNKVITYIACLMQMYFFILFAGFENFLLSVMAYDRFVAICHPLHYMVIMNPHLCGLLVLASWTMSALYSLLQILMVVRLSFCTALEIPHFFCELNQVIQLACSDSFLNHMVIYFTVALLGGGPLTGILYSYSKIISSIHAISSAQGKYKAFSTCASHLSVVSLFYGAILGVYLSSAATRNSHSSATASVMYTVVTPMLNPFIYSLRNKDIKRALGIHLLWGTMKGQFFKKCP
Procedure, shortened: as §1

OR7C1 (Homo sapiens) = OR7C1 (Homo sapiens) (UniProt O76099)
OR7C1 (Homo sapiens), sequence (O76099 whole entry): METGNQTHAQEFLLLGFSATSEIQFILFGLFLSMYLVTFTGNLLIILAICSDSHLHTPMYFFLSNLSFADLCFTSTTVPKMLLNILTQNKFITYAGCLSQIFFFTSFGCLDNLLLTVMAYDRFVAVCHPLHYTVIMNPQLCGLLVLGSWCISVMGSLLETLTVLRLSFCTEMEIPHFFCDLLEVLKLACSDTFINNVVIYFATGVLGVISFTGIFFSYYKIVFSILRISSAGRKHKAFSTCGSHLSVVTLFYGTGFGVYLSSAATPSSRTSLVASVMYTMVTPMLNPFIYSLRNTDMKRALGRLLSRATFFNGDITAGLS
Procedure, shortened: as §1

OR7C2 (Homo sapiens) = OR7C2 (Homo sapiens) (UniProt O60412)
OR7C2 (Homo sapiens), sequence (O60412 whole entry): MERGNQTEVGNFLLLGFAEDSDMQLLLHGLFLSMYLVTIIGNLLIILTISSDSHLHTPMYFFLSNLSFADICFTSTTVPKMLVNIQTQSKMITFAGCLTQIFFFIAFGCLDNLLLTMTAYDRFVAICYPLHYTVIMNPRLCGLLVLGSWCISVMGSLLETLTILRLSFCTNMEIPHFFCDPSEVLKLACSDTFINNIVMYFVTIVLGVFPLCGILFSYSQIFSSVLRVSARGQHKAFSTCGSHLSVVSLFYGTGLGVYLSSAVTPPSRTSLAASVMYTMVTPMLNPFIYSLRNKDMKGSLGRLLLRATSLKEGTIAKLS
Procedure, shortened: as §1

OR7D2 (Homo sapiens) = OR7D2 (Homo sapiens) (UniProt Q96RA2)
OR7D2 (Homo sapiens), sequence (Q96RA2 whole entry): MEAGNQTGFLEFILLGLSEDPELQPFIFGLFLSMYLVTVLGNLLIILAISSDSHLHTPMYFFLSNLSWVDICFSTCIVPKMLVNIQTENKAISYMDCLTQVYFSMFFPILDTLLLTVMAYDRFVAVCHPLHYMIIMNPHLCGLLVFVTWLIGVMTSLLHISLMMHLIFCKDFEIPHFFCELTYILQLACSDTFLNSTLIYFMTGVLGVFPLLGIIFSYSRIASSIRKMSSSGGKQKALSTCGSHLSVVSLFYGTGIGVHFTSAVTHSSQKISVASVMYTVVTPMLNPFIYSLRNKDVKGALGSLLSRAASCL
Procedure, shortened: as §1

OR7A5 M81I = test system: OR7A5 M81I
OR7A5 M81I, sequence (as listed by the source, stated change not applied): as the sequence (Q15622 whole entry) above, with M81I counted along it
Procedure, shortened: as §1

OR7C1 V126I E171K = test system: OR7C1 V126I E171K
Procedure, shortened: as §1

Measured: odorant receptor agonist call;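 note: active if original authors judged signal statistically different from baseline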

OR6X1 (Homo sapiens), sequence (Q8NH79 whole entry): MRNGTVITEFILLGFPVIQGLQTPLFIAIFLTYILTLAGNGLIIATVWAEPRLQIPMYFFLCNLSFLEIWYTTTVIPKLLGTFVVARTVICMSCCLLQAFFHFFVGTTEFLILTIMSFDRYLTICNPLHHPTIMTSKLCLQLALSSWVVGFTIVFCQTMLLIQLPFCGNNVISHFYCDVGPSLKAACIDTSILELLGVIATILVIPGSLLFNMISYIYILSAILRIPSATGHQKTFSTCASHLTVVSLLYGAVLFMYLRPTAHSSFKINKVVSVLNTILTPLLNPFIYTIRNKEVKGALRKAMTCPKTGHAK

Cc1c([N+](=O)[O-])c(C)c([N+](=O)[O-])c(C(C)(C)C)c1[N+](=O)[O-]
not listed: OR7A5 M81I | OR7C1 V126I E171K
inactive: all other assays above

C=CCOC(=O)Cc1ccccc1
inactive: all assays above
